Active and inactive are the calls of the source. The rule behind the calls is not given here.
What was measured:
[1] = Cytotoxicity against mouse MC3T3-E1 cells assessed as cell viability up to 4 uM after 72 hrs by MTT assay; assay type: cell-based; settings: read-out: Activity
Method in brief: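 MC3T3-E1 cells (1 × 10^4 cells/mL) exposed to a range of concentrations for 72 h at 37 °C, 5% CO2. MTT added (500 μg/mL final) for 4 h, formazan dissolved in DMSO, A570 read. Viability given as % of solvent control; IC50 by nonlinear regression of % survival versus concentration.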

MC3T3-E1 [2] = test: Antiosteoporotic activity in mouse MC3T3-E1 cells assessed as increase in alkaline phosphatase activity after 4 days using pNPP as substrate in presence of ascorbic acid and beta-glycerophosphate by colorimetric assay; assay type: functional, cell-based
Method in brief: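 MC3T3-E1 cells (2 × 10^4 cells/mL) in osteogenic medium (400 μM ascorbic acid, 5 mM β-glycerophosphate) with or without compound for 4 days. Fixed in 70% ethanol, lysed in Tris/0.1% Triton X-100 pH 7.5. ALP read as p-NPP to p-nitrophenol at 405 nm; protein by Bradford.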

MC3T3-E1 [3] = test: Antiosteoporotic activity in mouse MC3T3-E1 cells assessed as formation of mineralized nodule after 14 days in presence of ascorbic acid and beta-glycerophosphate by Alizarin red S staining-based microscopic method; assay type: functional, cell-based
Method in brief: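 MC3T3-E1 cells (2 × 10^4 cells/mL) in 400 μM ascorbic acid and 5 mM β-glycerophosphate, with or without compound, for 14 days. Fixed in 70% ethanol 30 min, stained 5 min with 2% Alizarin red S (pH 4.0), viewed by microscopy. Stain extracted with 10% cetylpyridinium chloride, A570 read.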

MC3T3-E1 [4] = test: Decrease in RANKL mRNA expression in mouse MC3T3-E1 cells at up to 4 uM after 48 hrs in presence of ascorbic acid and beta-glycerophosphate by real-time PCR analysis; assay type: functional, cell-based
Mus musculus [5] = species: Mus musculus; test: Activation of Wnt signaling pathway in mouse MC3T3-E1 cells assessed as increase in BMP2 mRNA expression after 48 hrs in presence of ascorbic acid and beta-glycerophosphate by real-time PCR analysis; assay type: cell-based
Mus musculus [6] = species: Mus musculus; test: Activation of Wnt signaling pathway in mouse MC3T3-E1 cells assessed as increase in Runx2 mRNA expression after 48 hrs in presence of ascorbic acid and beta-glycerophosphate by real-time PCR analysis; assay type: cell-based
MC3T3-E1 [7] = test: Upregulation of beta-catenin protein expression in mouse MC3T3-E1 cells after 48 hrs in presence of ascorbic acid and beta-glycerophosphate by Western blot analysis; assay type: functional, cell-based
Osteoclast = test: Inhibition of RANKL/M-CSF-induced osteoclast differentiation in mouse bone marrow-derived osteoclasts assessed as downregulation of c-Fos protein expression up to 4 uM after 48 hrs by Western blot analysis; assay type: functional, cell-based
Method in brief: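 Mouse bone marrow cells were taken from 4-week-old mice and primed 24 h in 30 ng/mL M-CSF. They were then given 100 ng/mL RANKL plus 30 ng/mL M-CSF, with or without compound, for 48 h. Lysates were made in boiling SDS buffer and quantified by BCA. 40–50 μg was run on SDS-PAGE and immunoblotted on PVDF with β-actin reference and ECL read-out.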

Mus musculus [8] = test: Anti-osteoporotic activity in ovariectomized ICR mouse assessed as increase in trabecular thickness in femur at 2 to 10 mg/kg, po after 12 weeks by microcomputed tomography; assay type: functional, organism-based
Mus musculus [9] = test: Effect on TRAP activity in serum of OVX-induced bone loss ICR mouse model at 5 mg/kg, po for 12 weeks (reference value: 19.8 +/- 1.0 U/L); assay type: functional
MC3T3-E1 [10] = test: Increase in OPN mRNA expression in 2 days differentiated mouse MC3T3-E1 cells up to 4 uM after 48 hrs in presence of ascorbic acid and beta-glycerophosphate by real-time PCR analysis; assay type: functional, cell-based

SMILES: C[C@]1(OC(=O)/C=C/c2ccccc2)C[C@@H](O)[C@]2(O)C=CO[C@@H](O[C@@H]3O[C@H](CO)[C@@H](O)[C@H](O)[C@H]3O)[C@@H]21 [HARPAGOSIDE]
- viability at 72 h [1]: > 90%
- Activity (MC3T3-E1 [2]): Dose-dependent effect
- Activity (MC3T3-E1 [3]): Dose-dependent effect
- Activity (MC3T3-E1 [4]): Active
- Activity (Mus musculus [5]): Dose-dependent effect
- Activity (Mus musculus [6]): Dose-dependent effect
- Activity (MC3T3-E1 [7]): Dose-dependent effect
- inhibition (Osteoclast): Active
- Activity (Mus musculus [8]): Active
- Activity (Mus musculus [9]): 8.9 U/L
- Activity (MC3T3-E1 [10]): Dose-dependent effect

Reference: ChEMBL document CHEMBL4052590, “Anti-Osteoporotic Activity of Harpagoside by Upregulation of the BMP2 and Wnt Signaling Pathways in Osteoblasts and Suppression of Differentiation in Osteoclasts” (J Nat Prod, 2017)
